# In publication PMC6893084 (Journal of thrombosis and haemostasis : JTH, 2019):
# Values joined by “and” are separate entries in the source; they are usually repeats but may differ in a detail not shown here. Identical values can stand only once. Like-named read-outs stand apart in the source and are kept apart here.
# Legend:
# SCI–FXIa complex = SCI–FXIa complex (Homo sapiens, UniProt P03951); assay: In vitro reversibility of SCI inhibition of FXIa by antidotes, S-2366 hydrolysis; assay type: biochemical; conditions: for restoration potency (EC50) / restoration yield (ΔY) of FXIa activity: FXIa inhibited by 2 μM of SCI, pH 7.4, 37 °C
# Sequence of SCI–FXIa complex (P03951 388-625 limits assumed): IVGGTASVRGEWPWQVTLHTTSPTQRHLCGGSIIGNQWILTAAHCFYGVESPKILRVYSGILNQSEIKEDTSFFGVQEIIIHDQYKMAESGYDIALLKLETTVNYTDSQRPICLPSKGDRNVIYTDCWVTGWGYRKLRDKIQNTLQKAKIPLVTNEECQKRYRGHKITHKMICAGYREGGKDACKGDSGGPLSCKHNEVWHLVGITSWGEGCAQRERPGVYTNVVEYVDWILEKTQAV
# Sequence of SCI–FXIa complex (P03951 19-387 limits assumed): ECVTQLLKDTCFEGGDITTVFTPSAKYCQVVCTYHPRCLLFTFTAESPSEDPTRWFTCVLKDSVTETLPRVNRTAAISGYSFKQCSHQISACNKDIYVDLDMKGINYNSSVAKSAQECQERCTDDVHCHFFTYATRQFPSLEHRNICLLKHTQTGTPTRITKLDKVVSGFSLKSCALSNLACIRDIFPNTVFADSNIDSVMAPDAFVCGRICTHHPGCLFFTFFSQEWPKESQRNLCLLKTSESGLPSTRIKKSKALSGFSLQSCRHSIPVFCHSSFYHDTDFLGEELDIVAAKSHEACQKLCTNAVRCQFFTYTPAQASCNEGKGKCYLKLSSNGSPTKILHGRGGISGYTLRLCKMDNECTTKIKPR
# Trypsin = assay: Chromogenic substrate hydrolysis assay, trypsin; assay type: biochemical, human
# Summary of the method: (§1)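 Each purified human protease was tested against varying test compound levels under optimal conditions taken from the literature. A chromogenic substrate was used, except for FXIIIa, which used a fluorescence bisubstrate format. Protease activity versus concentration was fitted by non-linear regression to a logistic equation, giving IC50, efficacy (ΔY) and Hill slope.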
# Plasmin = Plasmin (Homo sapiens, UniProt P00747); assay: Chromogenic substrate hydrolysis assay, plasmin; assay type: biochemical
# Sequence of Plasmin (P00747 581-810 limits assumed): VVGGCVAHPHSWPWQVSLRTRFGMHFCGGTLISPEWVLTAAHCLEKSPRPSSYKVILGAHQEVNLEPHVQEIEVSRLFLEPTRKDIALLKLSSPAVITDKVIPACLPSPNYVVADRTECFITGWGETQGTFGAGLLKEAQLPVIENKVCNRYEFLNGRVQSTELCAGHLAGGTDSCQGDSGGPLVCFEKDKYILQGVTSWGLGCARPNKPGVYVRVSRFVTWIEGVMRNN
# Sequence of Plasmin (P00747 97-580 partner limits assumed): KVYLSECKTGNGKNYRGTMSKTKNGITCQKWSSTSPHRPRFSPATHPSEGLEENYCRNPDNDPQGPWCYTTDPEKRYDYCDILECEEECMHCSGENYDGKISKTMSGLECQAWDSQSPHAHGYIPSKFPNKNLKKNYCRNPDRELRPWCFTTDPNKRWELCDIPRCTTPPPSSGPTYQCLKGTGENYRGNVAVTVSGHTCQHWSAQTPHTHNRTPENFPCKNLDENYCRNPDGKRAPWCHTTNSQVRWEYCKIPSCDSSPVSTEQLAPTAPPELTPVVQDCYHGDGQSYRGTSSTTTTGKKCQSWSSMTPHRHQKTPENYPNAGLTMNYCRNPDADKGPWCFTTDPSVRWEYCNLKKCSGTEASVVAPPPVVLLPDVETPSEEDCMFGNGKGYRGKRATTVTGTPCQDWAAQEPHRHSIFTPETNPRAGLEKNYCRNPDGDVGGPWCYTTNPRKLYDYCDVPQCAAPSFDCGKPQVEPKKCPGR
# Summary of the method: as §1
# rFXIa-FLABS2 = rFXIa-FLABS2 (Homo sapiens, UniProt P03951, K547A/R548A/R550A); assay type: biochemical
# Sequence of rFXIa-FLABS2 (P03951 388-625 K547A/R548A/R550A limits assumed): as the sequence (P03951 388-625 limits assumed) above, with K160A, R161A, R163A counted along it
# Sequence of rFXIa-FLABS2 (P03951 19-387 limits assumed): as the sequence (P03951 19-387 limits assumed) above
# FXIIa = FXIIa (Homo sapiens, UniProt P00748); assay: Chromogenic substrate hydrolysis assay, FXIIa; assay type: biochemical
# Summary of the method: as §1
# DEGR-FXIa [1] = molecular target: T1, DEGR-FXIa (Homo sapiens, UniProt P03951); assay: Acrylamide quenching of dansyl fluorescence of DEGR-FXIa; assay type: binding; conditions: 2 μM SCI; acrylamide 0–800 mM
# T1 sequence (P03951 388-625 limits assumed): as the sequence (P03951 388-625 limits assumed) above
# T1 sequence (P03951 19-387 limits assumed): as the sequence (P03951 19-387 limits assumed) above
# Summary of the method: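 Dansyl-labelled active-site-blocked human FXIa (DEGR-FXIa) in 20 mM Tris-HCl, pH 7.4, 37 °C. Acrylamide (0–800 mM) was added sequentially with or without a fixed level of test compound. Dansyl emission was recorded with excitation at 345 nm. Data were fitted to linear or quadratic Stern–Volmer equations.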
# FXIa [2] = molecular target: T2, FXIa (Homo sapiens, UniProt P03951); assay: FXIa inhibition with sub-optimal chromogenic substrate Spectrozyme TH; assay type: biochemical
# T2 sequence (P03951 388-625 limits assumed): as the sequence (P03951 388-625 limits assumed) above
# T2 sequence (P03951 19-387 limits assumed): as the sequence (P03951 19-387 limits assumed) above
# Thrombin [3] = molecular target: T3, Thrombin (Homo sapiens, UniProt P00734); assay: Thrombin inhibition with sub-optimal chromogenic substrate S-2366; assay type: biochemical
# rFXIa-FLWT = rFXIa-FLWT (Homo sapiens, UniProt P03951); assay: Direct inhibition of recombinant full-length wild type FXIa, S-2366 hydrolysis; assay type: biochemical; conditions: pH 7.4, 37 °C
# Plasma Kallikrein = Plasma Kallikrein (Homo sapiens, UniProt P03952); assay: Chromogenic substrate hydrolysis assay, plasma kallikrein; assay type: biochemical
# Summary of the method: as §1
# [4] = FeCl3-induced arterial thrombosis model in rats; assay type: in vivo, rat
# Summary of the method: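 Female Wistar rats (~250 g), under ketamine/xylazine with isoflurane maintenance. Test compound (250, 500 or 2000 μg/rat) or enoxaparin in PBS was infused into the tail vein. After 5 min, 10% FeCl3-soaked filter paper was applied to the exposed abdominal aorta between two sutures for 10 min. The clot matured 15 min, sutures were tightened, and thrombus wet and dry weights recorded.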
# Rat tail bleeding = assay type: in vivo
# human plasma [5] = assay: Prothrombin time; assay type: biochemical; conditions: even at 150 μM
# Summary of the method: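 One-stage recalcification clotting assay of human plasma containing varying levels of test compound. Clotting was started with Thromboplastin-D and CaCl2 at 37 °C and time to clot recorded. Clotting time versus concentration was fitted with a quadratic equation to give the concentration that doubles clotting time.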
# [6] = test system: HT-29 colorectal cell line; conditions: HT-29, SCI as high as 100 μM; cited from earlier work
# FXIIIa = FXIIIa (Homo sapiens, UniProt P00488); assay: Fluorescence-based bisubstrate assay, FXIIIa; assay type: biochemical
# Sequence of FXIIIa (P00488 39-732 limits assumed): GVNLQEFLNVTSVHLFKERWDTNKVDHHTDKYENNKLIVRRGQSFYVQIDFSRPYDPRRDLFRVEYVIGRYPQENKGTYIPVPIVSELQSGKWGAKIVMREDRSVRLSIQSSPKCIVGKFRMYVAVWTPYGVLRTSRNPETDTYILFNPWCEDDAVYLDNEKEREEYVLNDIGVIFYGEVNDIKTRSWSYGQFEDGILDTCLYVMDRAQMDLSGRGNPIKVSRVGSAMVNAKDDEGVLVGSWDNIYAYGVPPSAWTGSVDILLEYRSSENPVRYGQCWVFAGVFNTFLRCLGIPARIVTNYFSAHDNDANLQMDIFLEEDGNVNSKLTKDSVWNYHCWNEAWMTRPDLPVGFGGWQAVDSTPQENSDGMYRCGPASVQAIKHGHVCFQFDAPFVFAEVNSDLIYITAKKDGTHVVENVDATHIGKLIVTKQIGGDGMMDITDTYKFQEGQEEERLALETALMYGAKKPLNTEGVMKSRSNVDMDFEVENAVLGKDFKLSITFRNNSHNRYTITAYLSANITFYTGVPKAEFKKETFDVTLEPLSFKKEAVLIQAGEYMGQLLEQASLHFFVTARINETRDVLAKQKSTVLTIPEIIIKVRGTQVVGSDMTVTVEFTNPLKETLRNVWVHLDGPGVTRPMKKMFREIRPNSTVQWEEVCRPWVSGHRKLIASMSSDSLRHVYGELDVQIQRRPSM
# Summary of the method: as §1
# FVIIa/TF = FVIIa/TF (Homo sapiens, UniProt P08709); assay: Chromogenic substrate hydrolysis assay, FVIIa/TF; assay type: biochemical
# Summary of the method: as §1
# FXIa [7] = molecular target: T2, FXIa; assay: Fluorescence titration, intrinsic tryptophan fluorescence of FXIa; assay type: binding
# [8] = Thromboplastin-induced venous thrombosis model in rats; assay type: in vivo; conditions: 250 μg per rat
# human whole blood [9] = assay: Hemostasis analysis; conditions: ex vivo
# Summary of the method: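 Citrated human whole blood was spiked with varying levels of test compound or enoxaparin and recalcified with CaCl2. A cone was lowered into the blood, and tension from platelets attaching within the fibrin meshwork was recorded automatically as platelet contractile force, thrombin generation time and clot elastic modulus.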
# FXIa [10] = molecular target: T2, FXIa; assay: Competition between SCI and UFH, S-2366 hydrolysis assay; assay type: biochemical; conditions: UFH increased from 0 to 150 μM; pH 7.4, 37 °C
# Summary of the method: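 Purified full-length human FXIa hydrolysing S-2366 in 20 mM Tris-HCl, pH 7.4, 37 °C, read as initial rate of absorbance rise at 405 nm. Inhibition curves were run with unfractionated heparin at 0, 5, 50 or 150 μM. Fitted to a logistic dose–response equation for IC50, ΔY and Hill slope.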
# Thrombin [11] = molecular target: T3, Thrombin; assay: Chromogenic substrate hydrolysis assay, thrombin; assay type: biochemical
# Summary of the method: as §1
# human plasma [12] = assay: Activated partial thromboplastin time; assay type: biochemical
# [13] = test system: human plasma deficient of antithrombin and heparin cofactor II; assay: Clotting of human plasma deficient of antithrombin or heparin cofactor II; assay type: biochemical; conditions: plasma deficient in antithrombin or heparin cofactor II
# plasma = assay: Plasma clotting times in the presence of added FXI neutralizing antibody; assay type: biochemical; conditions: antibody 9 μg per 300 μL; SCI as high as 100 μM
# Summary of the method: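 Plasma APTT was measured by a one-stage recalcification assay at 37 °C, with clotting initiated by CaCl2. Plasma contained FXI-neutralizing antibody at 9 μg per 300 μL, and test compound was varied over a wide concentration range.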
# [14] = molecular target: human, wild-type, full-length FXIa (Homo sapiens, UniProt P03951); assay: Michaelis-Menten kinetics of S-2366 hydrolysis by FXIa in the presence of SCI; assay type: biochemical; conditions: pH 7.4, 37 °C
# Sequence of human, wild-type, full-length FXIa (P03951 388-625 limits assumed): as the sequence (P03951 388-625 limits assumed) above
# Sequence of human, wild-type, full-length FXIa (P03951 19-387 limits assumed): as the sequence (P03951 19-387 limits assumed) above
# Chymotrypsin = assay: Chromogenic substrate hydrolysis assay, chymotrypsin; assay type: biochemical, human
# Summary of the method: as §1
# FIXa = FIXa (Homo sapiens, UniProt P00740); assay: Chromogenic substrate hydrolysis assay, FIXa; assay type: biochemical
# Summary of the method: as §1
# rat plasma = assay: APTT of rat plasma; assay type: biochemical
# rFXIa-FLABS1 = rFXIa-FLABS1 (Homo sapiens, UniProt P03951); assay type: biochemical
# Sequence of rFXIa-FLABS1 (P03951 388-625 limits assumed): as the sequence (P03951 388-625 limits assumed) above
# Mouse tail bleeding = assay type: in vivo; conditions: IV 35 μg/mouse SCI vs 300 μg enoxaparin
# Summary of the method: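 Test compound or enoxaparin comparator was given IV, then the tail was transected. Blood loss (mg) and time to cessation of bleeding were measured, with n = 4–7 per group. Groups were compared by two-tailed t-tests with unequal variance.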
# FXIa [15] = molecular target: T2, FXIa; assay: Direct inhibition of FXIa, S-2366 chromogenic substrate hydrolysis; assay type: biochemical
# Summary of the method: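 Full-length wild-type purified human FXIa hydrolysing chromogenic substrate S-2366 in 20 mM Tris-HCl, pH 7.4, 37 °C, with varying test compound. Activity taken as the initial rate of absorbance increase at 405 nm. A logistic dose–response equation fitted to residual protease activity gave IC50, efficacy (ΔY) and Hill slope.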
# human whole blood [16] = assay: Thromboelastography; conditions: ex vivo
# Summary of the method: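 Citrated human whole blood with varying levels of test compound or enoxaparin was recalcified with CaCl2 to start clotting. The cup oscillated through a 4° 45ˋ angle at 0.1 Hz. Reaction time (min), angle (deg), maximum amplitude and shear elastic modulus were recorded automatically.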
# DEGR-FXIa [17] = molecular target: T1, DEGR-FXIa; assay: Fluorescence titration, dansyl fluorescence of DEGR-FXIa; assay type: binding; conditions: pH 7.4, 37 °C
# FXa = FXa (Homo sapiens, UniProt P00742); assay: Chromogenic substrate hydrolysis assay, FXa; assay type: biochemical
# Summary of the method: as §1
# FXIa [18] = molecular target: T2, FXIa; assay: FXIa cleavage of macromolecular substrate FIX to FIXa; assay type: biochemical
molecule,measurement,setting,value
"O=S(=O)(O)OC[C@H]1O[C@@](COS(=O)(=O)O)(O[C@H]2O[C@H](COS(=O)(=O)O)[C@@H](OS(=O)(=O)O)[C@H](OS(=O)(=O)O)[C@H]2OS(=O)(=O)O)[C@@H](OS(=O)(=O)O)[C@@H]1OS(=O)(=O)O [SOS, sucrose octasulfate]",restoration potency (EC50),SCI–FXIa complex,750 µg/mL
same,restoration yield (ΔY) of FXIa activity,SCI–FXIa complex,~ 39%
polybrene,restoration potency (EC50),SCI–FXIa complex,0.4 µg/mL
same,restoration yield (ΔY) of FXIa activity,SCI–FXIa complex,~ 88%
protamine sulfate,restoration potency (EC50),SCI–FXIa complex,14.0 µg/mL
same,restoration yield (ΔY) of FXIa activity,SCI–FXIa complex,~ 69%
sulfated chiro-inositol [SCI],IC50,Trypsin,> 50 µM
same,IC50,Plasmin,> 40 µM
same,reduction in efficacy relative to rFXIa-FLWT,rFXIa-FLABS2,~ 20%
same,weaker inhibition relative to rFXIa-FLWT,rFXIa-FLABS2,~ 5 fold
same,IC50,rFXIa-FLABS2; full length FXIa missing catalytic domain's HBS,20.7 ± 3.6 µM
same,IC50,FXIIa,> 50 µM
same,dansyl fluorescence of SCI–DEGR-FXIa complex on acrylamide addition,DEGR-FXIa [1],remained invariant
same,inhibition of FXIa with Spectrozyme TH,FXIa [2],potent inhibition
same,inhibition of thrombin with S-2366,Thrombin [3],essentially no inhibition
same,IC50,rFXIa-FLWT,4.2 ± 0.6 µM
same,IC50,Plasma Kallikrein,> 65 µM
same,wet weight of thrombus lower than negative control (PBS),[4]; 250 μg per rat,~ 33%
same,wet weight of thrombus,"[4]; 250 μg per rat, n=14, PBS 43.35±2.63 mg",28.85 ± 2.12 mg
same,decrease of average dry thrombus weight vs PBS,[4]; 500 or 2000 μg/animal,55–63%
same,decrease of average wet thrombus weight vs PBS,[4]; 500 or 2000 μg/animal,53–55%
same,blood loss,"Rat tail bleeding; 250 μg/rat IV, n=15, PBS 147±29 mg",119 ± 41 mg
same,tail bleeding time,"Rat tail bleeding; 250 μg/rat, PBS 13±4",14 ± 4 min
same,impact on the PT,human plasma [5],minimal
same,cellular toxicity (cell death),[6],No significant adverse effect
same,IC50,FXIIIa,> 90 µM
same,IC50,FVIIa/TF,> 50 µM
same,Kd,"FXIa [7]; intrinsic fluorescence, pH 7.4, 37 °C",0.063 ± 0.011 µM
same,saturating increase in intrinsic fluorescence,"FXIa [7]; pH 7.4, 37 °C",133%
same,stoichiometry of SCI binding to dimeric FXIa,FXIa [7]; spectrofluorometric titration,1.83±0.08
same,reduction of average dry weight of thrombus,[8],48%
same,wet weight of thrombus less than PBS group,[8],~ 42%
same,wet weight of thrombus,"[8]; n=13, PBS 38.61±3.56 mg",22.46 ± 1.14 mg
same,effect on HAS parameters,human whole blood [9],"reduced platelet contractile force and clot elastic modulus, whereas prolonged force onset time"
same,increase of IC50 of FXIa inhibition with UFH,FXIa [10],~ 6 fold
same,IC50,Thrombin [11],> 40 µM
same,concentration for 2-fold increase in APTT,human plasma [12],32.2 µM
same,effect on APTT of serpin-deficient plasma,[13],preferentially prolonged the APTT
same,reversibility with protamine,SCI–FXIa complex; protamine as antidote,> 50%
same,effect on plasma clotting times with FXI neutralizing antibody,plasma,did not significantly impact plasma clotting times
same,decrease of VMAX,[14],~ 4 fold
same,VMAX in the presence of SCI,[14]; decreased from 52.1,14.2 mAU/min
same,IC50,Chymotrypsin,> 40 µM
same,IC50,FIXa,> 65 µM
same,effect on APTT of rat plasma,rat plasma,preferentially enhance APTT
same,potency relative to rFXIa-FLWT,rFXIa-FLABS1,essentially identical
same,IC50,rFXIa-FLABS1; full length FXIa missing A3 domain's HBS,3 ± 0.2 µM
same,highest dose studied relative to effective dose,"Maximum tolerated dose; 25 mg/animal, no bleeding or cellular toxicity",> 100 fold
same,"tolerability (mobility, weight loss, bleeding)","Maximum tolerated dose; rats, 5, 10 and 25 mg per animal IV, n=3/group, 7 days observation",well tolerated
same,blood loss and bleeding time,Mouse tail bleeding,much lower than that induced by enoxaparin
same,potency relative to SPGG (better),FXIa [15]; FXIa inhibition,~ 2 fold and 2 fold
same,efficacy of FXIa inhibition,"FXIa [15]; S-2366, pH 7.4, 37 °C",100%
same,IC50,"FXIa [15]; full length, wild type, purified human FXIa, S-2366, pH 7.4, 37 °C",0.28 ± 0.01 µM
same,IC50,FXIa [15]; read-out: potency of FXIa inhibition,0.28 µM and ~0.28 µM
same,effect on TEG parameters,human whole blood [16],"increase time to initial fibrin formation, while decrease all other parameters"
same,increase in dansyl fluorescence,DEGR-FXIa [17],152%
same,Kd,"DEGR-FXIa [17]; read-out: affinity (KD), dansyl fluorescence",0.025 µM
same,IC50,FXa,> 40 µM
same,inhibition of FXIa cleavage of FIX to FIXa,FXIa [18],dose-dependently inhibited
